Hits are enriched below; roughly 3% of the tested compounds scored in any of these assays.
S100A4 inh HTS: blocks human S100A4 binding to myosin IIA peptide; S100A4/TAMRA-MyoIIA peptide fluorescence polarization; AID 652163; hit rate 0.14% among 360,000; inhibition, % at 10.7 µM;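 active = mean inhibition of at least 70% across replicates, with every replicate also reaching that level; inconclusive = mean inhibition reaches 70% but some replicates fall short; inactive = mean inhibition below 70%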
Target sequence (P26447 whole entry, looked up): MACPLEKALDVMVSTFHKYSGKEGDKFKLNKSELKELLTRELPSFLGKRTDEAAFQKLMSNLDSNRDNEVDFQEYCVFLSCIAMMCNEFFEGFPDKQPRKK
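Test system – S100A4 monomer (human) · Compound – single-point compound testing · Schedule – 5 min incubation before reading · Probe or stimulus – TAMRA-labelled myosin IIA heavy-chain peptide probe, 5 nM · Benchmarks – neutral control DMSO, positive control TFP · Medium – Calcium-containing HEPES buffer, pH 7.2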
SIRT5 inh: blocks human SIRT5 desuccinylation of peptide; Q9NXA8; Purified SirT5, succinyl-peptide AMC, trypsin-coupled fluorescence; inhibition, % at 15 µM; hit rate 1.1% among 330,000; in the data active = inhibition above about 15%; inconclusive = no clear call, values can overlap the other calls
Target sequence (Q9NXA8 whole entry, looked up): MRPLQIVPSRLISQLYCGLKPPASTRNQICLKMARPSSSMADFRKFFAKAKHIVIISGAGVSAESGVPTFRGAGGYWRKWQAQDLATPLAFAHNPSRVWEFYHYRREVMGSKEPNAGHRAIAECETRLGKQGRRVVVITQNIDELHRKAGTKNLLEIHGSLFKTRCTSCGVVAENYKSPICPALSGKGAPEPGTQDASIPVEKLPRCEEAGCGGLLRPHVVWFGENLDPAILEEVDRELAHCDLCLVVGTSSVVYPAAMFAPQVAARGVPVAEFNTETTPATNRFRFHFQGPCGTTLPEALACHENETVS
Statin myotox sup: suppression of simvastatin myotoxicity | rescue of ATP level, % at 7.49 µM | hit rate 0.78% among 330,000 | C2C12 myotubes + simvastatin, ATP luminescence, 48 h; scaled: DMSO 0, geranylgeraniol control 100 | AID 602340;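 active = mean ATP rescue above about 67%, or every replicate alone reaching that limit, limit read from the data, passing the limit was not always enough; inconclusive = no clear call, values can overlap the other calls; inactive = mean under the limit and some replicate under it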;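 note: myotubes were challenged with 10 µM simvastatin during compound exposure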
Cneo AK release: causes C. neoformans cell lysis. lysis activity, % at 15 µM. adenylate kinase release luminescence, 4 h; normalised: neutral wells 0, clomiphene wells 100. hit rate 0.2% among 360,000;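 active = mean lysis activity across replicates of at least 80%, whatever share of replicates individually reach that level; inactive = mean lysis activity below 80%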
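Test system: log-phase Cryptococcus neoformans yeast cells. Input: 5 × 10^6 yeast cells/mL. Medium: fresh YPD growth medium. Doses: single dose. Incubation: static 4 h at 37 °C with compound, 1 h detection. Measured by: luminescent adenylate kinase detection reagent. Read-out: signal increase indicating cell lysis. Benchmarks: Clomiphene.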
PGC1a acetyl inh: lowers PGC1a acetylation signal in U2OS cells; AlphaScreen anti-acetyl-lysine; with virally co-expressed GCN5 acetyltransferase; inhibition, % at 15.6 µM; hit rate 0.17% among 350,000; AID 651687;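 active = every replicate shows inhibition of at least 40%; inconclusive = mean inhibition at least 40% but some replicate below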;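 note: 0% = neutral control wells and 100% = positive control wells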
Ecoli rRNA inh: selective bacterial rRNA inhibition in E. coli. AID 720706. hit rate 1.6% among 350,000. GFP signal change (wild-type ribosome), % (test concentration not listed). E. coli WT GFP vs humanized-ribosome RFP mutants, fluorescence, 24 h; hits give low values; DMSO median 0, no signal -100;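 active = significant combined selectivity score with lowered wild-type GFP, culture density cut under 30%, mutant RFP and density less affected; inactive = any of these conditions unmet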
COX5a expr inh: reduces COX5a expression driven by PGC-1a in C2C12 myotubes; C2C12 myotubes PGC-1a adenovirus, COX5a qPCR; maximal activity, %; 45 tested, under 10 active; shares compounds with PGC1a acetyl inh;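 active = fitted dose curve reaching 40% activity at or below the highest valid dose tested; inconclusive = flat fit between 30% and 70%, or an unusable fit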
AID743468: change in PGC-1a target gene PDK4 expression, dose response, C2C12 myotubes, RT-qPCR, cherry-pick; shares compounds with PGC1a acetyl inh; PGC-1a adenovirus, PDK4 mRNA qPCR; PDK4 expression increase, % at 19.5 µM; 45 tested, under 10 active; AID 743468;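 active = fitted curve reaching a 40% PDK4 expression rise at or below the top valid tested dose; inconclusive = no clear call, values can overlap the other calls; inactive = the rest, including shifts the wrong way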
AID977621: growth inhibition of wild-type GFP E. coli, dose response, H69 mutant RFP, cherry-pick | shares compounds with Ecoli rRNA inh | E. coli wild-type GFP strain growth, fluorescence, 24 h | activity change, negative = inhibition at 50 µM | 1,900 tested, under 10 active;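 active = Wild-type ribosome reporter drop at least double the humanized mutant ribosome reporter drop, growth loss under a set limit; inconclusive = no clear call, values can overlap the other calls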;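 note: wild-type GFP and H69 mutant RFP strains grown together 50/50 in each well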
AID977628: growth of wild-type and h24-humanized E. coli strains – h24 mutant RFP vs wild-type GFP, cherry-pick, dose response; shares compounds with Ecoli rRNA inh; E. coli WT GFP strain growth, fluorescence, 24 h; activity change, negative = inhibition at 50 µM; 1,900 tested, under 10 active; AID 977628;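 active = compound lowering the normal-ribosome reporter at least twice as much as the humanized-ribosome reporter, growth loss under a set limit; inconclusive = no clear call, values can overlap the other calls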;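 note: wild-type GFP and h24 humanized RFP strains co-cultured 1 to 1 per well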
The depositor's hits bear a star; ? = inconclusive; . = no result given.

SMILES | S100A4 inh HTS | SIRT5 inh | Statin myotox sup | Cneo AK release | PGC1a acetyl inh | Ecoli rRNA inh | COX5a expr inh | AID743468 | AID977628 | others
CN(C(=O)COC(=O)CSc1ccc(C(N)=O)cc1[N+](=O)[O-])C1CCCCC1 | 0 | 10 | -2 | -1 | . | -16* | . | . | 4.1 | AID977621=-9.9
O=C(O)/C=C/c1ccc([N+](=O)[O-])o1 | -4 | 13 | . | . | . | 1 | . | . | .
COc1ccc(NC(=O)C2CC3C=CC2C3)c([N+](=O)[O-])c1 (stereo not drawn) | -4 | -5 | . | . | . | -22* | . | . | .
Cc1noc(C)c1S(=O)(=O)N(C)C[C@H]1OCCCC[C@@H](C)Oc2ccc(NC(=O)NC3CCCCC3)cc2C(=O)N([C@@H](C)CO)C[C@@H]1C | -14 | 5 | . | 53 | -9 | -2 | . | . | .
C[C@@H]1CN([C@H](C)CO)S(=O)(=O)c2ccc(Br)cc2O[C@H]1CN(C)S(=O)(=O)c1ccccc1 | -2 | 1 | -7 | -1 | -6 | -38 | . | . | .
COc1ccc(C(NC(C)=O)c2cc(Cl)c3cccnc3c2O)cc1OC (stereo not drawn) | 1 | -5 | . | . | 11 | 14 | . | . | .
O=C(Nc1cccc(F)c1)N1CC(=O)N2[C@@H](CO)[C@@H](c3ccc(C#Cc4cccnc4)cc3)[C@@H]2C1 | -5 | 7 | . | . | ? | -6 | -25 | 49* | .
Cc1ccc(S(=O)(=O)N(C)C[C@H]2Oc3ccc(N(C)C)cc3CC(=O)N([C@H](C)CO)C[C@@H]2C)cc1 | -2 | -6 | 10 | 2 | -4 | -10 | . | . | .
C[C@@H]1CN([C@H](C)CO)C(=O)c2cc(Br)cnc2O[C@H]1CN(C)CC1CCCC1 | 8 | 2 | 22 | 7 | 20 | 6 | . | . | .
C[C@@H]1CN([C@@H](C)CO)C(=O)c2cc(-c3ccc(F)cc3)cnc2O[C@@H]1CN(C)C(=O)CN(C)C | 7 | -6 | -7 | -3 | -11 | 3 | . | . | .
CCn1c(-c2ccccc2Cl)nn(CC(=O)Nc2ccccc2OC)c1=S | 1 | -2 | 0 | -3 | . | -21* | . | . | . | AID977621=-16
Cn1c(=O)c2c(ncn2CC(O)CNc2ccc(F)cc2)n(C)c1=O (stereo not drawn) | -7 | -6 | . | . | 10 | -27* | . | . | -5.4 | AID977621=-10
COc1cccc(C(=O)NC(C)c2ccc(Br)cc2)c1 (stereo not drawn) | -3 | -2 | . | . | . | -27* | . | . | -11 | AID977621=-15
COc1cccc(S(=O)(=O)Nc2ccc3c(c2)[C@H]2C[C@@H](CC(=O)NCc4ccc(Cl)cc4)O[C@H](CO)[C@H]2O3)c1 | -4 | 7 | -1 | -1 | -4 | 1 | . | . | .
C[C@@H]1CCCCO[C@@H](CN(C)CC2CCCCC2)[C@H](C)CN([C@@H](C)CO)C(=O)c2cc(NC(=O)Nc3ccc4c(c3)OCO4)ccc2O1 | -17 | 2 | 42 | 0 | -3 | -1 | . | . | .
COc1ccc(-c2cnc3c(c2)C(=O)N([C@@H](C)CO)C[C@@H](C)[C@H](CN(C)S(=O)(=O)c2ccc(OC)cc2)O3)cc1 | . | . | 12 | . | 2 | 0 | . | . | .
CCC(=O)N1CCN(c2ccnc3cc(Cl)ccc23)CC1 | 3 | -2 | . | . | . | -8 | . | . | .
C/C=C/c1ccc2c(c1)O[C@@H](CN(C)C(=O)NC(C)C)[C@@H](C)CN([C@@H](C)CO)S2(=O)=O | 5 | -18 | 12 | 0 | -19 | -1 | . | . | .
Cc1ccc(Nc2nc(C(=O)NCC3CCCO3)cs2)cc1 (stereo not drawn) | 1 | . | . | . | -4 | -42* | . | . | -3.1 | AID977621=3.5
Cc1ccc(S(=O)(=O)Nc2ccc3c(c2)CC(=O)N([C@@H](C)CO)C[C@H](C)[C@@H](CN(C)C(=O)Nc2ccc4c(c2)OCO4)O3)cc1 | -1 | -3 | 11 | -3 | 2 | 0 | . | . | .
